The nature of series [1]: Singlet oxygen generation assessed as comparative absorbance decay of 1,3-diphenylisobenzofuran at 1 uM at 418 nm after photoirradiation at 2.0 J/cm2 for 15 mins by spectrometry. Put shortly: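 Photosensitizer at 1 μM with DPBF (50 μM in DMSO), irradiated; visible spectra recorded and normalized DPBF absorbance at 418 nm compared against DPBF-only control, methylene blue as reference; mean of three experiments.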

Series [2] deals with HeLa. In words: Photosensitizing activity against human HeLa cells assessed as reduction in cell viability pre-incubated for 24 hrs followed by 15 mins exposure to 670 to 710 nm light at dose of 2.0 J/cm2 and measured 12 hrs after radiation by WST-8 assay. The series is classed as functional, cell-based. The settings on record: for IC50: light or radiation study. Put shortly: (§1)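 HeLa (ATCC) grown in EMEM + 10% FBS, 37 °C, 5% CO2, humidified; seeded per well in 96-well plates, 24 h, then medium replaced with fresh medium containing photosensitizer (0–10 μM). Irradiated with 670–710 nm light, 2 J/cm2 over 15 min, or kept dark; then 12 h at 37 °C in dark. WST-8 (CCK-8) added, 2 h; formazan read. DMSO vehicle control, medium+reagent blank; ≥3 repeats, mean.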

The test system of series [3] is HeLa. Nature of the series: Dark toxicity against human HeLa cells assessed as cell viability up to 10 uM incubated for 12 hrs under dark conditions by WST-8 assay. The series is classed as cell-based. Put shortly:
as §1

In series [4] the test system is HeLa. Nature of the series: Photosensitizing activity against human HeLa cells assessed as cell viability at 0.1 uM pre-incubated for 24 hrs followed by 15 mins exposure to 670 to 710 nm light at dose of 2.0 J/cm2 and measured 12 hrs after radiation by WST-8 assay. Conditions: light or radiation study, read-out: Activity. The series is classed as functional. Put shortly: as §1

Series [5] concerns HeLa. Nature of the series: Photosensitizing activity against human HeLa cells assessed as cell viability at 0.05 uM pre-incubated for 24 hrs followed by 15 mins exposure to 670 to 710 nm light at dose of 2.0 J/cm2 and measured 12 hrs after radiation by WST-8 assay. The format is functional. Conditions: light or radiation study, read-out: Activity. Put shortly:
as §1

Calls of active or inactive are those of the source. The rule behind the calls is not given here.

`C=Cc1c(C)c2cc3nc(c4c5[nH]c(cc6nc(cc1[nH]2)C(C)=C6CC)c(C)c5C(=O)N(Cc1ccncc1)C4=O)[C@@H](CCC(=O)OC)[C@@H]3C`: the result in series [1] was Active. Moreover, in the series with HeLa [2], the Activity entry is “Dose-dependent effect” and the IC50 was 189 nM. In addition, the Activity entry with HeLa [3] is “Non-toxic”.

`CCC1=C(C)c2cc3[nH]c(cc4nc(c5c6[nH]c(cc1n2)c(C)c6C(=O)N(OC)C5=O)[C@@H](CCC(=O)OC)[C@@H]4C)c(C)c3/C=C/c1ccc2ccccc2n1`: in series [1], the outcome was Active. Moreover, the Activity result is “Dose-dependent effect” with HeLa [2] and “Non-toxic” with HeLa [3]. Also, the IC50 in the series on HeLa [2] stood at 992 nM.

Take `CCC1=C(C)c2cc3[nH]c(cc4nc(c5c6[nH]c(cc1n2)c(C)c6C(=O)N(OC)C5=O)[C@@H](CCC(=O)OC)[C@@H]4C)c(C)c3/C=C/c1ccncc1`: in series [1], the result was Active. For the same compound, the Activity entry in the series on HeLa [2] is “Dose-dependent effect”; with HeLa [3], “Non-toxic”. Further, in the series on HeLa [2], the concentration for half-maximal inhibition (IC50) was determined as 3120 nM.

For the compound `CCC1=C(C)c2cc3[nH]c(cc4nc(c5c6[nH]c(cc1n2)c(C)c6C(=O)C5)[C@@H](CCC(=O)OC)[C@@H]4C)c(C)c3/C=C/c1ccc2ccccc2n1`, the result in series [1] was Active. The Activity result in the series with HeLa [2] was “Dose-dependent effect”; with HeLa [3], “Non-toxic”. Besides, the IC50 in the series with HeLa [2] came to 631 nM.

Regarding `CN(C)c1ccc2nc3ccc(=[N+](C)C)cc-3sc2c1`, the result in series [1] was Active.

`CCC1=C(C)c2cc3[nH]c(cc4nc(c(CC(=O)OC)c5[nH]c(cc1n2)c(C)c5C(=O)OC)[C@@H](CCC(=O)OC)[C@@H]4C)c(C)c3/C=C/c1ccc2ccccc2n1`: in series [1], the result was Active. Also, in the series with HeLa [2], the Activity result was “Dose-dependent effect” and the IC50 was found to be 170 nM. Besides, in the series on HeLa [3], the Activity entry was “Non-toxic”.

With `C=Cc1c(C)c2cc3nc(c(CC(=O)OC)c4[nH]c(cc5nc(cc1[nH]2)C(C)=C5CC)c(C)c4C(=O)NCc1ccncc1)[C@@H](CCC(=O)OC)[C@@H]3C`, the viability at 0.1 µM in the series with HeLa [4] amounted to 28.1%. The viability at 0.05 µM in the series on HeLa [5] amounted to 65.5%. In the series on HeLa [2], the Activity result is “Dose-dependent effect” and the IC50 came out at 71 nM. In addition, the Activity entry in the series on HeLa [3] is given as “Non-toxic”.

As for `CCC1=C(C)c2cc3[nH]c(cc4nc(c5c6[nH]c(cc1n2)c(C)c6C(=O)C5)[C@@H](CCC(=O)OC)[C@@H]4C)c(C)c3/C=C/c1ccncc1`, the result in series [1] was Active. Also, in the series with HeLa [2], the Activity result was “Dose-dependent effect” and the IC50 is 581 nM. Moreover, the Activity result in the series on HeLa [3] is “Non-toxic”.

For `C=Cc1c(C)c2cc3nc(c4c5[nH]c(cc6nc(cc1[nH]2)C(C)=C6CC)c(/C=C/c1ccncc1)c5C(=O)C4)[C@@H](CCC(=O)OC)[C@@H]3C`, the viability at 0.1 µM with HeLa [4] was 1.4%. Further, the result in series [1] was Active. In addition, the viability at 0.05 µM with HeLa [5] stood at 22.2%. Moreover, the Activity entry was “Dose-dependent effect” in the series with HeLa [2] and “Non-toxic” with HeLa [3]. For the same compound, the IC50 with HeLa [2] is 33 nM.

On to `CCC1=C(C)c2cc3[nH]c(cc4nc(c(CC(=O)OC)c5[nH]c(cc1n2)c(C)c5C(=O)OC)[C@@H](CCC(=O)OC)[C@@H]4C)c(C)c3/C=C/c1ccncc1`, for which the outcome in series [1] was Active. In the series with HeLa [2], the Activity result is “Dose-dependent effect” and the IC50 was determined as 141 nM. The Activity entry in the series with HeLa [3] is “Non-toxic”.
